This is an account of results in ChEMBL document CHEMBL3046255, “Moluccensins R-Y, limonoids from the seeds of a mangrove, Xylocarpus moluccensis” (2012).

SMILES strings stand for the structures.

Common to all, as to format: functional
For assay [1], the system named is Brontispa longissima. Briefly: Insecticidal activity against third-instar larvae of Brontispa longissima assessed as mortality at 1 mg/mL after 9 days.
The subject of assay [2] is Brontispa longissima. Description: Antifeedant activity against third-instar larvae of Brontispa longissima at 1 mg/mL after 48 hr by conventional leaf disk method. In a few lines: (§1)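 Third-instar larvae exposed to test material at 1 mg/mL. Antifeedant rate is given as percent, mean ± SD, and is read after 24 h […] and 48 h […].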
The subject of assay [3] is Brontispa longissima. Description: Antifeedant activity against third-instar larvae of Brontispa longissima at 1 mg/mL after 24 hr by conventional leaf disk method. The gist of the method: as §1
For assay [4], the system named is Brontispa longissima. Briefly: Antifeedant activity against third-instar larvae of Brontispa longissima after 24 hr by conventional leaf disk method. The gist of the method: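 Value is an AFC50: the concentration giving 50% antifeedant activity against third-instar larvae after 24 h exposure.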

With `CCC(C)C(=O)O[C@H]1C(C)(C)[C@H]([C@@H](O)C(=O)OC)[C@]2(C)C(=O)[C@@]1(O)CC1=C3CC(=O)O[C@@H](c4ccoc4)[C@]3(C)CC[C@@H]12` (stereo partly drawn) [MOLUCCENSIN S], the Activity with Brontispa longissima [1] is recorded as 48.2%; in the assay on Brontispa longissima [2], 44.1%; in the assay with Brontispa longissima [3], 42.3%.

On to `COC(=O)C[C@H]1C(C)(C)[C@H](OC(C)=O)[C@]2(O)CC3=C4CC(=O)O[C@@H](c5ccoc5)[C@]4(C)CC[C@@H]3[C@@]1(C)C2=O` [2-HYDROXYFISSINOLIDE], for which the Activity in the assay on Brontispa longissima [1] was 34.4%; in the assay on Brontispa longissima [2], 91.5%; in the assay on Brontispa longissima [3], 93.7%. Also, in the assay on Brontispa longissima [4], the AFC50 came to 94 µg/mL.

Turning to `COC(=O)[C@H](O)[C@H]1C(C)(C)[C@H](OC(=O)C(C)C)[C@]2(O)CC3=C4CC(=O)O[C@@H](c5ccoc5)[C@]4(C)CC[C@@H]3[C@@]1(C)C2=O` [MOLUCCENSIN R], the results for the Activity with Brontispa longissima [1], with Brontispa longissima [2] and with Brontispa longissima [3] were 17%, 62.1% and 69.6%, respectively.

As to `COC(=O)[C@H](O)[C@H]1C(C)(C)C(=O)[C@@H]2CC3=C4CC(=O)O[C@@H](c5ccoc5)[C@]4(C)CC[C@@H]3[C@@]1(C)C2=O` [6-HYDROXYMEXICANOLIDE], the Activity with Brontispa longissima [1] was determined as 20.7%; in the assay with Brontispa longissima [2], 69.3%; with Brontispa longissima [3] it was 76.6%.
